Experimental data: ChEMBL document CHEMBL4028873, “The Discovery of a Dual TTK Protein Kinase/CDC2-Like Kinase (CLK2) Inhibitor for the Treatment of Triple Negative Breast Cancer Initiated from a Phenotypic Screen” (J Med Chem, 2017)
Active and inactive are the calls of the source. No cut-off for these calls is given here.

How the values were obtained:
[1] = Clearance in SCID mouse at 5 mg/kg, iv; format: ADME, organism-based; conditions: in vivo
[2] = biological target: T1, Phosphatidylinositol 5-phosphate 4-kinase type-2 gamma (Homo sapiens) (UniProt Q8TBX8); experiment: Binding affinity to PIP4K2C in human HCT116 cell lysate at 3 uM after 1 hr by LC-MS/MS analysis
T1 sequence (whole entry): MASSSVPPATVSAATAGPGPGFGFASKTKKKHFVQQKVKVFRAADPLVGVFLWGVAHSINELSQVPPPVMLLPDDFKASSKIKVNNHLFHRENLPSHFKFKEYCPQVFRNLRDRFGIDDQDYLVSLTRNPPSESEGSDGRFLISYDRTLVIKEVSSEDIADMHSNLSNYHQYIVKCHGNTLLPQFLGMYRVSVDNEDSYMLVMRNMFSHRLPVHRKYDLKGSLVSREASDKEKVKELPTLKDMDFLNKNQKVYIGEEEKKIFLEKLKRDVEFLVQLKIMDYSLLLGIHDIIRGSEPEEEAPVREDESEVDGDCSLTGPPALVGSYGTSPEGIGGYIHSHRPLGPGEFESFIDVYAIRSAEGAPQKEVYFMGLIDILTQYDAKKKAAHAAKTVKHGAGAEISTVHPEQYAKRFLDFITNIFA
Summary of the method: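 ActivX KiNative cellular kinase profiling. HCT-116 cells were grown in RPMI-1640 with 10% FBS and exposed to compound at 3 μM for 1 h, with DMSO-only controls. Cells were then washed with ice-cold PBS, scraped, pelleted and stored at −80 °C. Kinase binding was reported as percent occupancy relative to the untreated controls.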

MDA-MB-468 = experiment: Antiproliferative activity against human MDA-MB-468 cells after 3 days by CellTiter-Glo assay; format: functional, cell-based
Summary of the method: (§1)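 Cell lines kept in vendor-recommended growth media; 3-day compound exposure, then CellTiter-Glo luminescence read. Percent inhibition per concentration normalized to DMSO control, triplicate wells.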

Mus musculus [3] = experiment: Toxicity in SCID mouse xenografted with human CAL51 cells assessed as loss in body weight at 20 mg/kg, iv administered every 3 days for 16 days relative to control; format: organism-based; conditions: in vivo
[4] = biological target: T2, Dual specificity tyrosine-phosphorylation-regulated kinase 3 (Homo sapiens, UniProt O43781); experiment: Inhibition of human full length recombinant GST-tagged DYRK3 expressed in baculovirus by Z'-LYTE assay
T2 sequence (O43781 whole entry): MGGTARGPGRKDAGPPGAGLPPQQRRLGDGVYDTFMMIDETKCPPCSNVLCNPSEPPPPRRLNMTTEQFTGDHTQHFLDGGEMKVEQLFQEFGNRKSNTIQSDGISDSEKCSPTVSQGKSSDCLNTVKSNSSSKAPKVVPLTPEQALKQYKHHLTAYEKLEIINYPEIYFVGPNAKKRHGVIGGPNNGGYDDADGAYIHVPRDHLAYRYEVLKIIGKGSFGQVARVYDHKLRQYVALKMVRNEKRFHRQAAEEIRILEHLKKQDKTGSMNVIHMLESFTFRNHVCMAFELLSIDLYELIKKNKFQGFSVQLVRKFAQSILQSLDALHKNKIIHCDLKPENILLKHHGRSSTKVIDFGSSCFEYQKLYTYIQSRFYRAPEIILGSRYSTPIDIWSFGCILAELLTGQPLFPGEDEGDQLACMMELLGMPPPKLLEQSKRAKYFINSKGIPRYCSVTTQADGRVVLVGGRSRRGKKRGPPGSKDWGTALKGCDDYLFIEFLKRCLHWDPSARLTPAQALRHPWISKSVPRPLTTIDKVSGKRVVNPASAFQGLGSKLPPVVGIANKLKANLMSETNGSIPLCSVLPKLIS

CAL-51 [5] = experiment: Antiproliferative activity against human CAL51 cells assessed as reduction in cell viability incubated for 12 to 72 hrs followed by compound washout measured after 72 hrs by Cell-Titer Glo assay; format: functional, cell-based
Summary of the method: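 Cal-51 seeded at 3000 cells/well, dosed next day (0.2% DMSO final), triplicate wells; exposure at 37 °C, 5% CO2 for 6, 12, 24, 48 or 72 h, then three medium washes and culture in fresh medium up to 72 h post treatment; viability read by CellTiter-Glo luminescence.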

CAL-51 [6] = experiment: Antiproliferative activity against human CAL51 cells xenografted in SCID mouse assessed as tumor growth inhibition at 10 mg/kg, iv administered every 3 days for 16 days relative to control; format: functional; conditions: CAL-51, iv, read-out: TGI
Summary of the method: (§2)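 Mice bearing tumors of about 125 mm3 randomized (n = 8−10/group) and given compound intravenously at the listed doses and schedules. Tumors measured twice weekly by digital caliper on long and short axes; volume = width² × length/2.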

[7] = biological target: Dual specificity tyrosine-phosphorylation-regulated kinase 1A (Homo sapiens, UniProt Q13627); experiment: Inhibition of human full length GST-tagged DYRK1A expressed in baculovirus by Z'-LYTE assay
[8] = biological target: Dual specificity tyrosine-phosphorylation-regulated kinase 1B (Homo sapiens, UniProt Q9Y463); conditions: 3 uM
Chain of Dual specificity tyrosine-phosphorylation-regulated kinase 1B (Q9Y463 whole entry, looked up): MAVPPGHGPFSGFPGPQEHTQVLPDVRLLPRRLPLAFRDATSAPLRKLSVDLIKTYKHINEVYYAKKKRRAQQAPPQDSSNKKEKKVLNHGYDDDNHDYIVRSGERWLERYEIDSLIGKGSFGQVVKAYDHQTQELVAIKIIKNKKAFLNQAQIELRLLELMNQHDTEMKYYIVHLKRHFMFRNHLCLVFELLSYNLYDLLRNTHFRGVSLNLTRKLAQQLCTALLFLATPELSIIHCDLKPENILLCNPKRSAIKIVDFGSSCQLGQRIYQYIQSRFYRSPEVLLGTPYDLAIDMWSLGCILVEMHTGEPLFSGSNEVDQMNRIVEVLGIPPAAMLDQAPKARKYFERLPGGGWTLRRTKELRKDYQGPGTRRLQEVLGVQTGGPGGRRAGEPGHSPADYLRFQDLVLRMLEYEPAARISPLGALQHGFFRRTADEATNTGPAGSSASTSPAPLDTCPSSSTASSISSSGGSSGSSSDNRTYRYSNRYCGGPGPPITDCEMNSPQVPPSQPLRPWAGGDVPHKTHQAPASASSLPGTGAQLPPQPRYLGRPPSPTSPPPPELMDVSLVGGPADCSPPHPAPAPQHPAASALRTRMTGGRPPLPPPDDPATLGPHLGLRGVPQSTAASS

Mus musculus [9] = experiment: Toxicity in SCID mouse xenografted with human CAL51 cells assessed as loss in body weight at 10 mg/kg, iv administered every 3 days for 16 days relative to control; format: organism-based; conditions: in vivo
[10] = biological target: Dual specificity protein kinase CLK1 (Homo sapiens) (UniProt P49759); conditions: 3 uM
Chain of Dual specificity protein kinase CLK1 (Homo sapiens) (P49759 whole entry, looked up): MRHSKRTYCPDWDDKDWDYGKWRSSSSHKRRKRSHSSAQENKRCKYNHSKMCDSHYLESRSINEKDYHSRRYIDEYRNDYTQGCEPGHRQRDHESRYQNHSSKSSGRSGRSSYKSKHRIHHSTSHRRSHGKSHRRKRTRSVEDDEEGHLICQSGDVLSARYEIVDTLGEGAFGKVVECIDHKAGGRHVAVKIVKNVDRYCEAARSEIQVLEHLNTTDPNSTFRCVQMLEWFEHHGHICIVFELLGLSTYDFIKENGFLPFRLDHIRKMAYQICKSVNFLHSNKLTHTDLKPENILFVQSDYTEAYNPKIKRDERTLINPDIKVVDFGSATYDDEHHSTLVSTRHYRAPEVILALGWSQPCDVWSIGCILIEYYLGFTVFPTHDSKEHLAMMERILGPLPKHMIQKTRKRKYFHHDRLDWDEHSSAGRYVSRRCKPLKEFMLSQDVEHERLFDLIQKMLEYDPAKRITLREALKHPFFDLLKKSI

CAL-51 [11] = experiment: Antiproliferative activity against human CAL51 cells xenografted in SCID mouse assessed as tumor growth inhibition at 20 mg/kg, iv administered every 7 days for 16 days relative to control; format: functional; conditions: CAL-51, iv, read-out: TGI; summary of the method: as §2
MDA-MB-361 = experiment: Antiproliferative activity against human MDA-MB-361 cells after 3 days by CellTiter-Glo assay; format: cell-based; conditions: mda-mb-361, 72 h; summary of the method: as §1
[12] = Metabolic stability in human liver S9 fraction assessed as percent of compound remaining after 60 mins; format: ADME, tissue-based; conditions: read-out: Stability
[13] = Clearance in rat at 2 mg/kg, iv; format: ADME, organism-based; conditions: in vivo
[14] = Metabolic stability in rat liver S9 fraction assessed as percent of compound remaining after 60 mins; format: ADME, tissue-based; conditions: read-out: Stability
ZR-75-30 = experiment: Antiproliferative activity against human ZR75-30 cells after 3 days by CellTiter-Glo assay; format: cell-based; conditions: zr-75-30, 72 h; summary of the method: as §1
[15] = biological target: c-Jun N-terminal kinase, JNK (Homo sapiens, UniProt P45983+P53779+P45984); experiment: Inhibition of JNK1/JNK2/JNK3 in human HCT116 cell lysate after 1 hr by LC-MS/MS analysis relative to control
[16] = biological target: T3, Phosphorylase b kinase gamma catalytic chain, skeletal muscle/heart isoform (Homo sapiens, UniProt Q16816); experiment: Inhibition of full length human GST-tagged PHKG1 expressed in baculovirus by Z'-LYTE assay
Target sequence in this assay (Q16816 whole entry, canonical isoform): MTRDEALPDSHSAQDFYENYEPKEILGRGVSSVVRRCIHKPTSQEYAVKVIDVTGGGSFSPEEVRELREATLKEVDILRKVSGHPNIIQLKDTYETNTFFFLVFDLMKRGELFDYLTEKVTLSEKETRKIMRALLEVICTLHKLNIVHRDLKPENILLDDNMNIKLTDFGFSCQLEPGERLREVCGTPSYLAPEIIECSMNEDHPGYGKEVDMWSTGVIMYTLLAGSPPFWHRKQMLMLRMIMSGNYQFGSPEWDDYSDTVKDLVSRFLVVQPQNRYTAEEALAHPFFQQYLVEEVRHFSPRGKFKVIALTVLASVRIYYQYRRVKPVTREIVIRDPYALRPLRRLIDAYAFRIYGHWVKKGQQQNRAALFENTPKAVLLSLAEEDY

[17] = biological target: T3, Phosphorylase b kinase gamma catalytic chain, skeletal muscle/heart isoform; conditions: 3 uM
Target sequence in this assay (Q16816 whole entry, looked up, canonical isoform): as the sequence (Q16816 whole entry, canonical isoform) above

[18] = biological target: Dual specificity protein kinase CLK2 (Homo sapiens) (UniProt P49760); conditions: 3 uM
Chain of Dual specificity protein kinase CLK2 (Homo sapiens) (P49760 whole entry, looked up): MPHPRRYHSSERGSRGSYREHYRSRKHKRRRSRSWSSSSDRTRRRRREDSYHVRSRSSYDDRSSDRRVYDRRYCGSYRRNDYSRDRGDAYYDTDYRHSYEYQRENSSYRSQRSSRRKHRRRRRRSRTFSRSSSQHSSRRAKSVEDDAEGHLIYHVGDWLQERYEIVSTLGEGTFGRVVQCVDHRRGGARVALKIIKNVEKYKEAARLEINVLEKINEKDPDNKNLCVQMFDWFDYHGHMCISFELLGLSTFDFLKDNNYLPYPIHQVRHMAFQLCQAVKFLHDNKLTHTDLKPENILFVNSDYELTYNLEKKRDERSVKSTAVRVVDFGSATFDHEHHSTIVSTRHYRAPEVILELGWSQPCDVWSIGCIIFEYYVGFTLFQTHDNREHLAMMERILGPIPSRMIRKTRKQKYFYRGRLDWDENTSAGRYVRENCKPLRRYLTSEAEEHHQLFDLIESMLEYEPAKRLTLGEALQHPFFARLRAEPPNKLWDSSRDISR

[19] = biological target: T4, Dual specificity tyrosine-phosphorylation-regulated kinase 3 (Homo sapiens) (UniProt O43781); conditions: 3 uM
T4 sequence (whole entry): T2 sequence (O43781 whole entry)

[20] = Mean residence time in rat at 2 mg/kg, iv; format: ADME, organism-based; conditions: in vivo

- clearance [1]: 8.48 mL/min/kg
- Activity [2]: > 75%
- IC50 [4]: 99 nM
- IC50 [7]: 104 nM
- inhibition [8]: > 80%
- inhibition [10]: > 80%
- remaining at 1 h [12]: 91%
- clearance [13]: 9.3 mL/min/kg
- remaining at 1 h [14]: 98%
- IC50 [15]: 680 nM
- IC50 [16]: 136 nM
- inhibition [17]: > 80%
- inhibition [18]: > 80%
- inhibition [19]: > 80%
- MRT [20]: 4.1 h
Structure (SMILES): CNC(=O)c1ccc(Nc2nc(OC3CCCC3)c3c(-c4ccc5nc(C)oc5c4)c[nH]c3n2)c(OC)c1
- Activity (MDA-MB-468): Active
- Activity (Mus musculus [3]): 17%
- Activity (CAL-51 [5]): Active
- inhibition in vivo at 10 mg/kg (CAL-51 [6]): 71%
- Activity (Mus musculus [9]): 5%
- inhibition in vivo at 20 mg/kg (CAL-51 [11]): 70%
- Activity (MDA-MB-361): Non-Toxic
- Activity (ZR-75-30): Non-Toxic
